Measurements as given in ChEMBL document CHEMBL3603808, “Discovery and structure of a new inhibitor scaffold of the autophagy initiating kinase ULK1” (Bioorg Med Chem, 2015).

Columns and labels:
[1] = target: Interleukin-1 receptor-associated kinase 4 (Homo sapiens) (UniProt Q9NWZ3); test: Inhibition of IRAK4 (unknown origin) at 2 uM by radioactive filter-binding assay
How it was run: (§1)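 Panel profiling of one compound against 50 kinases, carried out in duplicate at the International Centre for Protein Kinase Profiling. Radioactive filter-binding format.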

[2] = target: Serine/threonine-protein kinase TBK1 (Homo sapiens) (UniProt Q9UHD2); test: Inhibition of TBK1 (unknown origin) at 2 uM by radioactive filter-binding assay; how it was run: as §1
[3] = target: Serine/threonine-protein kinase PAK 4 (Homo sapiens) (UniProt O96013); test: Inhibition of PAK4 (unknown origin) at 2 uM by radioactive filter-binding assay; how it was run: as §1
[4] = target: T1, Vascular endothelial growth factor receptor (Homo sapiens) (UniProt P17948+P35916+P35968); test: Inhibition of VEGFR (unknown origin) at 2 uM by radioactive filter-binding assay; assay type: protein assay; how it was run: as §1
[5] = target: Serine/threonine-protein kinase 3 (Homo sapiens) (UniProt Q13188); test: Inhibition of MST2 (unknown origin) at 250 nM by radioactive filter-binding assay; how it was run: as §1
[6] = target: Serine/threonine-protein kinase N2 (Homo sapiens) (UniProt Q16513); test: Inhibition of PRK2 (unknown origin) at 250 nM by radioactive filter-binding assay; how it was run: as §1
Homo sapiens = species: Homo sapiens; test: Inhibition of Aurora (unknown origin) at 250 nM by radioactive filter-binding assay; how it was run: as §1
[7] = target: T1, Vascular endothelial growth factor receptor (Homo sapiens); test: Inhibition of VEGFR (unknown origin) at 250 nM by radioactive filter-binding assay; assay type: protein assay; how it was run: as §1
[8] = target: Serine/threonine-protein kinase Sgk1 (Homo sapiens) (UniProt O00141); test: Inhibition of SGK1 (unknown origin) at 250 nM by radioactive filter-binding assay; how it was run: as §1
[9] = target: Tyrosine-protein kinase JAK2 (Homo sapiens) (UniProt O60674); test: Inhibition of JAK2 (unknown origin) at 250 nM by radioactive filter-binding assay; how it was run: as §1
[10] = target: High affinity nerve growth factor receptor (Homo sapiens) (UniProt P04629); test: Inhibition of TRKA (unknown origin) at 250 nM by radioactive filter-binding assay; how it was run: as §1

Measured: inhibition

T1 sequence (P17948 whole entry, looked up): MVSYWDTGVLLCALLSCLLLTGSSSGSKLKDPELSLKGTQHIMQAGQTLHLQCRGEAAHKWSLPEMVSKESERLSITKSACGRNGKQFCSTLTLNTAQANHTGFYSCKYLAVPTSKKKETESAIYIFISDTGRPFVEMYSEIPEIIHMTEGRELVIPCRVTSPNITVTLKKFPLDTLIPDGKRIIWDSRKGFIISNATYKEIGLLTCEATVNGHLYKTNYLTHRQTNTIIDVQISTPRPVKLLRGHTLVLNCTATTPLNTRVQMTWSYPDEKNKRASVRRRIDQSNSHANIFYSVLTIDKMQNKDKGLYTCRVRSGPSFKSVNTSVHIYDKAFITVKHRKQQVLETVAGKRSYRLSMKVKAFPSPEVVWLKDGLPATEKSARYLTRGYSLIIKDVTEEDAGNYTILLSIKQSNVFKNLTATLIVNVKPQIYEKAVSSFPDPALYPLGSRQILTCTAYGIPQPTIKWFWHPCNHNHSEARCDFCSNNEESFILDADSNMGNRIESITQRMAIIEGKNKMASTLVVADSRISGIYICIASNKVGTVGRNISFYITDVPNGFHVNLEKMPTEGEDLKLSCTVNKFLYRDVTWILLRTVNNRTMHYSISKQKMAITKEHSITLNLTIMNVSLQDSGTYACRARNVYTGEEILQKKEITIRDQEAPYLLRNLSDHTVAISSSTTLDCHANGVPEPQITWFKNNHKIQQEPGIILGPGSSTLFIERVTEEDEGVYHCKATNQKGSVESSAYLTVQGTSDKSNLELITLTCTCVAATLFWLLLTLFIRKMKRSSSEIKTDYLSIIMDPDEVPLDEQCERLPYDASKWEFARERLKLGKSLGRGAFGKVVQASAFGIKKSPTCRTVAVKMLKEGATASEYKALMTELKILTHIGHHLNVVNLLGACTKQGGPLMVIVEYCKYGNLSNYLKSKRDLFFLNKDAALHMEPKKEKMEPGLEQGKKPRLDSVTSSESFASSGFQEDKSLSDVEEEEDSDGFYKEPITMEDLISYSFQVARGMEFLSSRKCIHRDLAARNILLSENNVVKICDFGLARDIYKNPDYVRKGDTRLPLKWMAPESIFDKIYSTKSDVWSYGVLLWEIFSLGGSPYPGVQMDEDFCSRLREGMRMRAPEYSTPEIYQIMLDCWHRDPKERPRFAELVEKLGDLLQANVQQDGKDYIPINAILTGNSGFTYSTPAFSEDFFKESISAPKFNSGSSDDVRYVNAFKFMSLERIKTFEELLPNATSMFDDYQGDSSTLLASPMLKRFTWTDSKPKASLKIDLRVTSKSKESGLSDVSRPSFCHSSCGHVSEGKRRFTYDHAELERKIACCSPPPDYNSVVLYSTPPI
T1 sequence (P35916 whole entry, looked up): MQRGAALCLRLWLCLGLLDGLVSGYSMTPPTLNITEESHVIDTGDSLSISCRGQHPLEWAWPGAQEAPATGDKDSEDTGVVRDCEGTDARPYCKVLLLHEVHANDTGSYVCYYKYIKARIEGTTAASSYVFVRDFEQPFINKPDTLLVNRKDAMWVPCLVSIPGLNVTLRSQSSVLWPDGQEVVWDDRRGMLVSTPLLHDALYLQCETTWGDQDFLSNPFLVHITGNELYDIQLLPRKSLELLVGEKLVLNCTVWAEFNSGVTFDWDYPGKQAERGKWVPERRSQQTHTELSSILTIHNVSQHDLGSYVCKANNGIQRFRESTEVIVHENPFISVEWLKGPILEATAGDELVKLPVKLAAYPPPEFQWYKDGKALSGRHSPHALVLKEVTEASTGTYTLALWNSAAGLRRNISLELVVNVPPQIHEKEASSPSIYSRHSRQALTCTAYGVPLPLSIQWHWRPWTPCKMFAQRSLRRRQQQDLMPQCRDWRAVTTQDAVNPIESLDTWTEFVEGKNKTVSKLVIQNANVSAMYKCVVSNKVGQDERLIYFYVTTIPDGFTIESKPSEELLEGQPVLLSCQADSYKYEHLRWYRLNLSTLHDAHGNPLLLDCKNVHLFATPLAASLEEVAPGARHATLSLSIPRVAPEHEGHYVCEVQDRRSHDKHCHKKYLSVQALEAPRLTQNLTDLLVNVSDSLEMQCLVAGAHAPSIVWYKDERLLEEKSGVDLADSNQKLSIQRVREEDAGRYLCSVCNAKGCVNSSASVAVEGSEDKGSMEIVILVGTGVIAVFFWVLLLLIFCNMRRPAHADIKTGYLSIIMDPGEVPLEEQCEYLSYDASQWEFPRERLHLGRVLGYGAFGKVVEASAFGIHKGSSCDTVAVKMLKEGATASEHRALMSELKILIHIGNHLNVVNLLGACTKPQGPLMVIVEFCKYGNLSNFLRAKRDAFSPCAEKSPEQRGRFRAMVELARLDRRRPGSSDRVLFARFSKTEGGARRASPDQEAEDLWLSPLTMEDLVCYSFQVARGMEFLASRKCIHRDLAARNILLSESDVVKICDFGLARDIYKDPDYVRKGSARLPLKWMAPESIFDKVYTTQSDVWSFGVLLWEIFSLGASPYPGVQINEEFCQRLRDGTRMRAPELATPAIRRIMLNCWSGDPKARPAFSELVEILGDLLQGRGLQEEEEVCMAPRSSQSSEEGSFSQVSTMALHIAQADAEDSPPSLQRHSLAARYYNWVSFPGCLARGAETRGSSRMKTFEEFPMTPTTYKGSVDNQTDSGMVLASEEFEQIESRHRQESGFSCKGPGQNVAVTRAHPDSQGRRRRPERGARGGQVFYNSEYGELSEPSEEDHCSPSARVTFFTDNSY
T1 sequence (P35968 whole entry, looked up): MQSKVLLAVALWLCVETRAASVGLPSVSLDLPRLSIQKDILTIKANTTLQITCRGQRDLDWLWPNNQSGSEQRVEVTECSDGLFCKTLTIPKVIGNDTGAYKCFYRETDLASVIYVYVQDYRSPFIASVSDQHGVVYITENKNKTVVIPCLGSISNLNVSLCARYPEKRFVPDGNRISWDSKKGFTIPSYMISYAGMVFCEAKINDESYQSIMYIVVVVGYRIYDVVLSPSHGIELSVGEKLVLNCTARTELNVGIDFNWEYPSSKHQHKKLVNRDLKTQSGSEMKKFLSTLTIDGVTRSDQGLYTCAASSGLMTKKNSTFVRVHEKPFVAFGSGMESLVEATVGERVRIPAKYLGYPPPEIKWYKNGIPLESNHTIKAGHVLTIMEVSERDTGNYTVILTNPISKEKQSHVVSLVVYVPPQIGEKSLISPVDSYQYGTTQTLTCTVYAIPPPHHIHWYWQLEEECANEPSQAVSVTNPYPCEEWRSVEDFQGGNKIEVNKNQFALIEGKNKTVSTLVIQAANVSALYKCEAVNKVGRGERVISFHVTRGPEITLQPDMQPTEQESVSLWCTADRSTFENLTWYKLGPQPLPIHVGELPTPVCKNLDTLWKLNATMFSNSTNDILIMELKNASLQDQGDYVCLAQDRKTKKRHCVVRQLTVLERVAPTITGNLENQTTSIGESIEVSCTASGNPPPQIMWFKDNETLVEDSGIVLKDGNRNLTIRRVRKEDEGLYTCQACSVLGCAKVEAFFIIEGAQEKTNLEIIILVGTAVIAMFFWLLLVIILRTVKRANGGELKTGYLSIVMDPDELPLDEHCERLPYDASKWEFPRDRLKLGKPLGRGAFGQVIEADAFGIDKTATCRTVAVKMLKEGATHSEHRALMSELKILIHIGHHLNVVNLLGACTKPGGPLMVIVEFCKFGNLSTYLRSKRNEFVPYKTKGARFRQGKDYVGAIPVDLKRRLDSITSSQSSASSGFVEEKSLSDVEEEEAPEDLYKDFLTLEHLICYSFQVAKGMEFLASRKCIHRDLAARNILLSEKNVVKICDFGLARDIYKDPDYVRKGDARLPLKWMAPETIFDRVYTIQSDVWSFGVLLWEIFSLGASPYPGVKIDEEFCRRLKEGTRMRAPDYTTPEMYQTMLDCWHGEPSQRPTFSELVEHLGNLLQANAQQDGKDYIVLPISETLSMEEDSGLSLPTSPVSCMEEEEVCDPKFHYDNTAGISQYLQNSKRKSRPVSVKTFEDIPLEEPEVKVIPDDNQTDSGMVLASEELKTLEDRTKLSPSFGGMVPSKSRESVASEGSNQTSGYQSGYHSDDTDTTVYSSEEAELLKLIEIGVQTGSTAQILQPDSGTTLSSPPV
Serine/threonine-protein kinase PAK 4 (Homo sapiens), sequence (O96013 whole entry, looked up): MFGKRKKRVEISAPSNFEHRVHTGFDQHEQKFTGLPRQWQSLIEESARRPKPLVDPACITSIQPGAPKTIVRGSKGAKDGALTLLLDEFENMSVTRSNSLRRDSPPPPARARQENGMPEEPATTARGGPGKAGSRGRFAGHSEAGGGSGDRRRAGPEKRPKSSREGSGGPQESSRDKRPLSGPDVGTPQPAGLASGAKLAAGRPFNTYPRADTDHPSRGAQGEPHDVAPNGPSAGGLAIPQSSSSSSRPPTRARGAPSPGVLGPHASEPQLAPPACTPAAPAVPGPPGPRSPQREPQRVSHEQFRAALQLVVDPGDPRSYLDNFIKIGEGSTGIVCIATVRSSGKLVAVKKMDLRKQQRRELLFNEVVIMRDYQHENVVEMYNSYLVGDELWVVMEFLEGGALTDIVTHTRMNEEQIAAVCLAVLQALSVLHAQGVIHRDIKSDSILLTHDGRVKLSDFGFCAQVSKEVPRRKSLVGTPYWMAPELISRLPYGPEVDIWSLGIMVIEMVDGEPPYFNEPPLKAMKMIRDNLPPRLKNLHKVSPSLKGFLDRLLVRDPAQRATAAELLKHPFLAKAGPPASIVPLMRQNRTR
Serine/threonine-protein kinase Sgk1 (Homo sapiens), sequence (O00141 whole entry): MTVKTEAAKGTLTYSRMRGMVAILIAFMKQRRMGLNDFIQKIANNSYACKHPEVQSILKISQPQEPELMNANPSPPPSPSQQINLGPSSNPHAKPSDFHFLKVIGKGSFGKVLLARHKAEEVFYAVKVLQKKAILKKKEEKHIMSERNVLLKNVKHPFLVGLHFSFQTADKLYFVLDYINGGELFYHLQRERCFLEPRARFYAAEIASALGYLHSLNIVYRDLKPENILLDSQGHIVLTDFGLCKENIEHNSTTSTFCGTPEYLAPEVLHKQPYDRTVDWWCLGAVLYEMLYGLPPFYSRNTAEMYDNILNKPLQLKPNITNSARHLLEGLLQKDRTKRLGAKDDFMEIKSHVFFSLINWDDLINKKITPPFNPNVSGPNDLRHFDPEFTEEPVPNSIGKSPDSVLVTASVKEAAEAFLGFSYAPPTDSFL

NCCCNc1nc(Nc2cccc(NC(=O)N3CCCC3)c2)ncc1I
> 80%: [1] | [2] | [3] | [4]

c1ccc2c(Nc3cc(C4CCC4)[nH]n3)nc(Nc3ccc4[nH]cnc4c3)nc2c1
not listed: [1] | [2] | [3] | [4]
> 80%: all other assays above
